Laboratory results published in ChEMBL document CHEMBL4382272, “A Curcumin Degradation Product, 7-Norcyclopentadione, Formed by Aryl Migration and Loss of a Carbon from the Heptadienedione Chain” (J Nat Prod, 2018).
Each block holds one compound with its values, some of them ahead of it.

Columns and labels:
[1] = Drug metabolism assessed as horseradish peroxidase-mediated oxidation by measuring bisdemethoxy-7-Norcyclopentadione formation at 50 uM after 1 hr in presence of H2O2 by LC-MS analysis; format: ADME; settings: armoracia rusticana
How it was run: (§1)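 HRP/H2O2 oxidation in 1 mL of 20 mM NH4OAc, pH 8, with 50 μM curcuminoid and 2.5 × 10−6 U horseradish peroxidase. H2O2 (40 μM) started the reaction, which ran 1 h at 37 °C. An aliquot was injected directly for negative-ion LC-MS.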

[2] = Drug level treated with deuterated-demethoxy curcumin assessed as horseradish peroxidase-mediated oxidation at 50 uM after 1 hr in presence of H2O2 by LC-MS analysis; format: ADME; settings: armoracia rusticana; how it was run: as §1
[3] = Drug metabolism assessed as horseradish peroxidase-mediated oxidation by measuring deuterated-demethoxy-7-Norcyclopentadione formation at 50 uM after 1 hr in presence of H2O2 by LC-MS analysis; format: ADME; settings: armoracia rusticana; how it was run: as §1
[4] = Drug metabolism in pH 7.4 buffer assessed as auto-oxidation by measuring 7-Norcyclopentadione formation at 50 uM by LC-MS analysis
[5] = Drug metabolism in PMA-stimulated mouse RAW264.7 cells assessed as auto-oxidation by measuring 7-Norcyclopentadione formation at 10 uM after 30 mins by LC-MS analysis; format: ADME, cell-based; settings: raw264.7, 0.5 h
How it was run: (§2)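 RAW264.7 cells grown in DMEM with 10% FBS, seeded at 400 000 cells/well and attached overnight. They got PMA (stimulated lines) or EtOH vehicle for 5 min, then the test compound at 10 μM for 30 min. Supernatants were extracted on HLB cartridges, eluted with MeOH, dried under N2 and redissolved in MeCN/H2O 1:1. Analysis was negative-ion ESI LC-MS/MS in SRM mode.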

[6] = Drug metabolism assessed as auto-oxidation by measuring 7-Norcyclopentadione formation at 50 uM by LC-MS analysis
[7] = Drug metabolism in pH 7.4 buffer containing 50% H218O assessed as auto-oxidation by measuring 7-Norcyclopentadione formation at 50 uM by LC-MS analysis
How it was run: (§3)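 Oxygen-18 labelling in 200 μL of 20 mM NH4HCO3, pH 7.4, made with a 1:1 mix of H2O and H218O (97%). Curcumin was added at 50 μM and incubated 1 h at 37 °C. Aliquots went to negative-ion LC-MS without extraction.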

[8] = Drug metabolism in PMA-stimulated mouse RAW264.7 cells assessed as auto-oxidation by measuring 4''-O-methyl-7-norcyclopentadione formation at 10 uM after 30 mins by LC-MS analysis; format: ADME, cell-based; settings: raw264.7, 0.5 h; how it was run: as §2
[9] = Drug level treated with demethoxy curcumin assessed as horseradish peroxidase-mediated oxidation at 50 uM after 1 hr in presence of H2O2 by LC-MS analysis; format: ADME; settings: armoracia rusticana; how it was run: as §1
[10] = Drug level in PMA-stimulated mouse RAW264.7 cells treated with curcumin at 10 uM after 30 mins by LC-MS analysis; format: ADME, cell-based; settings: raw264.7, 0.5 h; how it was run: as §2
[11] = Drug level in pH 7.4 buffer containing 50% H218O treated with curcumin at 50 uM by LC-MS analysis; format: physicochemical; settings: pH 7.4, 50 µM; how it was run: as §3
[12] = Drug metabolism in pH 7.4 buffer treated with curcumin at 50 uM by LC-MS analysis
[13] = Drug level treated with curcumin at 50 uM by LC-MS analysis; format: physicochemical
[14] = Drug level in mouse RAW264.7 cells treated with curcumin at 10 uM after 30 mins by LC-MS analysis; format: ADME, cell-based; settings: raw264.7, 0.5 h; how it was run: as §2
[15] = Drug level in mouse RAW264.7 cells treated with 4'-O-methylcurcumin at 10 uM after 30 mins by LC-MS analysis; format: ADME, cell-based; settings: raw264.7, 0.5 h; how it was run: as §2
[16] = Drug level in PMA-stimulated mouse RAW264.7 cells treated with 4'-O-methylcurcumin at 10 uM after 30 mins by LC-MS analysis; format: ADME, cell-based; settings: raw264.7, 0.5 h; how it was run: as §2
[17] = Drug metabolism assessed as horseradish peroxidase-mediated oxidation by measuring demethoxy-7-Norcyclopentadione formation at 50 uM after 1 hr in presence of H2O2 by LC-MS analysis; format: ADME; settings: armoracia rusticana; how it was run: as §1

- Drug metabolism [5]: Metabolite_Detected
Compound: COc1cc(/C=C/C(=O)CC(=O)/C=C/c2ccc(O)c(OC)c2)ccc1O [CURCUMIN]
- Drug metabolism [4]: Metabolite detected
- Drug metabolism [6]: Metabolite detected
- Drug metabolism [7]: Metabolite detected

- Drug metabolism [9]: Metabolite_Detected
Compound: COc1cc(C2C(O)=CC(=O)C2C(O)c2ccc(O)cc2)ccc1O (configuration not stated)

- Drug metabolism [10]: Metabolite_Detected
- Drug metabolism [11]: Metabolite_Detected
- Drug metabolism [13]: Metabolite_Detected
- Drug metabolism [14]: Metabolite_Detected
Compound: COc1cc(C(O)C2C(=O)C=C(O)C2c2ccc(O)c(OC)c2)ccc1O (configuration not stated)
- Drug metabolism [12]: Metabolite detected

- Drug metabolism [15]: Metabolite_Detected
- Drug metabolism [16]: Metabolite_Detected
Compound: COc1cc(C2C(O)=CC(=O)C2C(O)c2ccc(OC)c(OC)c2)ccc1O (configuration not stated)

Further lines, the compound ahead of its results:

Compound: O=C(/C=C/c1ccc(O)cc1)CC(=O)/C=C/c1ccc(O)cc1 [BISDEMETHOXYCURCUMIN]
- Drug metabolism [1]: Metabolite_Notdetected

Compound: [2H]c1c([2H])c(C(O)C2C(=O)C=C(O)C2c2ccc(O)c(OC)c2)c([2H])c([2H])c1O (configuration not stated)
- Drug metabolism [2]: Metabolite_Detected

Compound: [2H]c1c([2H])c(/C=C/C(=O)CC(=O)/C=C/c2ccc(O)c(OC)c2)c([2H])c([2H])c1O
- Drug metabolism [3]: Metabolite_Detected

Compound: COc1cc(/C=C/C(=O)/C=C(O)/C=C/c2ccc(OC)c(OC)c2)ccc1O
- Drug metabolism [8]: Metabolite_Detected

Compound: COc1cc(/C=C/C(=O)CC(=O)/C=C/c2ccc(O)cc2)ccc1O
- Drug metabolism [17]: Metabolite_Detected
